In ChEMBL document CHEMBL1122121, “Synthesis and biological activity of 5'-substituted 5-fluoropyrimidine nucleosides” (J Med Chem, 1982):

How the values were obtained:
[1] = system: CCRF-CEM; assay: Concentration required for the 50% inhibition of growth of CCRF-CEM human leukemia cells in culture; format: functional, cell-based
How it was run: (§1)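 10^5 mycoplasma-free L1210 or CCRF-CEM cells grown 48 h in RPMI 1640 with 10% fetal calf serum containing compound, then counted. Value is concentration giving 50% growth inhibition. Compounds were purified by preparative TLC until no FUrd was detectable by HPLC. Highest concentration noted was 10^-4 M.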

[2] = system: L1210; assay: Concentration required for the 50% inhibition of growth of L1210 mouse leukemia cells in culture; format: functional, cell-based; how it was run: as §1
[3] = system: L1210; assay: Antitumor activity against L1210 leukemia cells in mice at a dose of 100 mg/kg (ip) expressed as change in the body weight after 7 days; format: functional, Mus musculus
How it was run: (§2)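 Female DBA/2 mice (18–22 g), groups of five, implanted ip with 10^5 L1210 cells on day 0. Compound in PBS given ip (0.2 mL) once daily days 1–5. Controls got PBS. Mice weighed on days 1 and 7. Weight change expressed as percentage of initial weight.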

[4] = system: L1210; assay: Antitumor activity against L1210 leukemia cells in mice at a dose of 150 mg/kg (ip) expressed as change in the body weight after 7 days; format: functional, Mus musculus; how it was run: as §2
[5] = system: L1210; assay: Antitumor activity against L1210 leukemia cells in mice at a dose of 250 mg/kg (ip) expressed as change in the body weight after 7 days; format: functional, Mus musculus; how it was run: as §2
[6] = system: Mus musculus; assay: Percent increase in life span(ILS) was measured in mice at a dose of 100 mg/kg; format: functional
How it was run: (§3)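 Female DBA/2 mice (18–22 g), groups of five, implanted ip on day 0 with 10^5 L1210 leukemia cells. Compound dissolved in PBS and given ip daily on days 1–5 (q.d. 1–5). Controls received PBS. Mice were weighed on days 1 and 7. Read-outs were mean mortality and percent increase in life span.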

[7] = system: Mus musculus; assay: Percent increase in life span(ILS) was measured in mice at a dose of 150 mg/kg; format: functional; how it was run: as §3
[8] = system: Mus musculus; assay: Percent increase in life span(ILS) was measured in mice at a dose of 250 mg/kg; format: functional; how it was run: as §3
[9] = system: Mus musculus; assay: Mortality rate was measured at a dose of 100 mg/kg; format: functional; how it was run: as §3
[10] = system: Mus musculus; assay: Mortality rate was measured at a dose of 150 mg/kg; format: functional; how it was run: as §3
[11] = system: Mus musculus; assay: Mortality rate was measured at a dose of 250 mg/kg; format: functional; how it was run: as §3
[12] = system: CCRF-CEM; assay: Concentration required for the 50% inhibition of growth of CCRF-CEM human leukemia cells in culture; No growth inhibition was observed at a concentration of 10^-4 M; format: functional, cell-based; how it was run: as §1
[13] = system: L1210; assay: Concentration required for the 50% inhibition of growth of L1210 mouse leukemia cells in culture; No growth inhibition was observed at a concentration of 10^-4 M; format: functional, cell-based; how it was run: as §1

Structure (SMILES): [N-]=[N+]=NC[C@H]1OC(n2cc(F)c(=O)[nH]c2=O)[C@H](O)[C@@H]1O (some centres not stated)
- IC50 [1]: 350 µM
- IC50 [2]: 170 µM

Structure (SMILES): O=c1[nH]c(=O)n(C2O[C@H](CCl)[C@@H](O)[C@H]2O)cc1F (some centres not stated)
- Change of body weight [3]: -0.8%
- Change of body weight [4]: -3.5%
- Change of body weight [5]: -4.6%
- IC50 [2]: 3.4 µM
- ILS at 100 mg/kg [6]: 47%
- ILS at 150 mg/kg [7]: 51%
- ILS at 250 mg/kg [8]: 64%
- Mean survival time [9]: 15.6 days
- Mean day of death [10]: 16 days
- Mean day of death [11]: 17.4 days

Structure (SMILES): Cc1ccc(S(=O)(=O)OC[C@H]2OC(n3cc(F)c(=O)[nH]c3=O)[C@H](O)[C@@H]2O)cc1 (some centres not stated)
- IC50 [1]: 1.8 µM
- IC50 [2]: 0.46 µM

Structure (SMILES): O=c1[nH]c(=O)n(C2O[C@H](CO[N+](=O)[O-])[C@@H](O)[C@H]2O)cc1F (some centres not stated)
- IC50 [12]: No inhibition
- IC50 [13]: No inhibition

Structure (SMILES): O=c1[nH]c(=O)n(C2O[C@H](CF)[C@@H](O)[C@H]2O)cc1F (some centres not stated)
- IC50 [1]: 140 µM
- Change of body weight [3]: -5.6%
- Change of body weight [4]: 0.9%
- Change of body weight [5]: 2.3%
- IC50 [2]: 29 µM
- ILS at 100 mg/kg [6]: 32%
- ILS at 150 mg/kg [7]: 30%
- ILS at 250 mg/kg [8]: 58%
- Mean survival time [9]: 14 days
- Mean day of death [10]: 13.8 days
- Mean day of death [11]: 16.8 days

Structure (SMILES): CS(=O)(=O)OC[C@H]1OC(n2cc(F)c(=O)[nH]c2=O)[C@H](O)[C@@H]1O (some centres not stated)
- IC50 [1]: 0.66 µM
- Change of body weight [3]: 0%
- Change of body weight [4]: 1.3%
- Change of body weight [5]: -1.7%
- IC50 [2]: 0.32 µM
- ILS at 100 mg/kg [6]: 26%
- ILS at 150 mg/kg [7]: 40%
- ILS at 250 mg/kg [8]: 58%
- Mean survival time [9]: 13.4 days
- Mean day of death [10]: 14.8 days
- Mean day of death [11]: 16.8 days

Structure (SMILES): O=c1[nH]c(=O)n(C2O[C@H](CI)[C@@H](O)[C@H]2O)cc1F (some centres not stated)
- IC50 [1]: 27 µM
- Change of body weight [3]: 0%
- IC50 [2]: 5 µM

Structure (SMILES): NC[C@H]1OC(n2cc(F)c(=O)[nH]c2=O)[C@H](O)[C@@H]1O (some centres not stated)
- IC50 [1]: 49 µM
- Change of body weight [3]: 1.8%
- Change of body weight [4]: -5.5%
- Change of body weight [5]: -0.9%
- IC50 [2]: 8.7 µM
- ILS at 100 mg/kg [6]: 17%
- ILS at 150 mg/kg [7]: 19%
- ILS at 250 mg/kg [8]: 28%
- Mean survival time [9]: 12.4 days
- Mean day of death [10]: 12.8 days
- Mean day of death [11]: 13.6 days

Structure (SMILES): O=c1[nH]c(=O)n(C2O[C@H](CBr)[C@@H](O)[C@H]2O)cc1F (some centres not stated)
- IC50 [1]: 3.1 µM
- Change of body weight [3]: 1.7%
- Change of body weight [5]: -1.8%
- IC50 [2]: 0.8 µM
- ILS at 100 mg/kg [6]: 34%
- ILS at 150 mg/kg [7]: 41%
- ILS at 250 mg/kg [8]: 34%
- Mean survival time [9]: 14.2 days
- Mean day of death [10]: 15 days
- Mean day of death [11]: 14.2 days

Structure (SMILES): O=c1[nH]c(=O)n([C@@H]2O[C@H](CO)[C@@H](O)[C@H]2O)cc1F [5-FLUOROURIDINE]
- IC50 [1]: 0.05 µM
- IC50 [2]: 0.005 µM

Structure (SMILES): C[C@H]1O[C@@H](n2cc(F)c(=O)[nH]c2=O)[C@H](O)[C@@H]1O [DOXIFLURIDINE]
- IC50 [1]: 22 µM
- Change of body weight [3]: 5.7%
- Change of body weight [4]: 4.8%
- Change of body weight [5]: 0%
- IC50 [2]: 3.6 µM
- ILS at 100 mg/kg [6]: 8%
- ILS at 150 mg/kg [7]: 13%
- ILS at 250 mg/kg [8]: 20%
- Mean survival time [9]: 11.4 days
- Mean day of death [10]: 12 days
- Mean day of death [11]: 12.8 days

Structure (SMILES): O=c1[nH]cc(F)c(=O)[nH]1 [FLUOROURACIL]
- IC50 [1]: 5 µM
- IC50 [2]: 0.5 µM
